Results from ChEMBL document CHEMBL1146601, “Antileishmanial ring-substituted ether phospholipids” (J Med Chem, 2003).
One block for each molecule: values may come before it.

What was measured:
Leishmania infantum = test: In vitro anti-leishmanial activity against promastigote cultures of Leishmania infantum MON 235; format: functional, organism-based
In short: (§1)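 Promastigotes (L. donovani MHOM/IN/80/DD8/LEM 703; L. infantum MHOM/TN/80/IPT1/LEM 235) grown in RPMI 1640 with 10% FCS, L-glutamine and antibiotics at 26 °C. Seeded at 5 × 10^5 cells/mL with 3-fold medium dilutions of a 9.625 mM DMSO solution, 72 h at 26 °C. MTT added for 3 h; SDS/2-propanol stop; A550 (ref 620 nm). IC50 by Hills method.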

Leishmania donovani = test: In vitro anti-leishmanial activity against promastigote cultures of Leishmania donovani MON 703; format: functional, organism-based; in short: as §1

SMILES: C[N+](C)(C)CCOP(=O)([O-])OCCOc1ccc2ccccc2c1
IC50 (Leishmania infantum): > 100 µM | IC50 (Leishmania donovani): > 100 µM

SMILES: CCCCCCCCCCCCCCCCOP(=O)([O-])OCC[N+](C)(C)C [MILTEFOSINE]
IC50 (Leishmania infantum): 22.6 µM | IC50 (Leishmania donovani): 23.7 µM

SMILES: C[N+]1(CCOP(=O)([O-])OCCOc2ccccc2)CCOCC1
IC50 (Leishmania infantum): > 100 µM | IC50 (Leishmania donovani): > 100 µM

SMILES: CCCCCCCCCCCCCCC1CCC(OCCOP(=O)([O-])OCC[N+](C)(C)C)CC1 (centres undefined)
IC50 (Leishmania infantum): 23.3 µM | IC50 (Leishmania donovani): 23.7 µM

SMILES: C[N+](C)(C)CCOP(=O)([O-])OCCOc1ccccc1
IC50 (Leishmania infantum): > 100 µM | IC50 (Leishmania donovani): > 100 µM

SMILES: C[N+](C)(C)CCOP(=O)([O-])OCC12CC3CC(CC(C3)C1)C2
IC50 (Leishmania infantum): > 100 µM | IC50 (Leishmania donovani): > 100 µM

SMILES: C[N+]1(CCOP(=O)([O-])Oc2ccc(C34CC5CC(CC(C5)C3)C4)cc2)CCOCC1
IC50 (Leishmania infantum): > 100 µM | IC50 (Leishmania donovani): > 100 µM

SMILES: C[N+](C)(C)CCOP(=O)([O-])OCCCCCCOc1ccccc1
IC50 (Leishmania infantum): > 100 µM | IC50 (Leishmania donovani): > 100 µM

Now from value to molecule:

IC50 (Leishmania infantum): 5.97 µM | IC50 (Leishmania donovani): 2.88 µM
SMILES: C[N+](C)(C)CCOP(=O)([O-])OCCCCCCCCCCCC1C2CC3CC(C2)CC1C3 (centres undefined)

IC50 (Leishmania infantum): > 100 µM | IC50 (Leishmania donovani): > 100 µM
SMILES: C[N+]1(CCOP(=O)([O-])OCCCCCCOc2ccccc2)CCOCC1

IC50 (Leishmania infantum): > 100 µM | IC50 (Leishmania donovani): > 100 µM
SMILES: C[N+]1(CCOP(=O)([O-])OCCOc2ccc3ccccc3c2)CCCCC1

IC50 (Leishmania infantum): > 100 µM | IC50 (Leishmania donovani): 4.02 µM
SMILES: C[N+](C)(C)CCOP(=O)([O-])OCCCCCC1C2CC3CC(C2)CC1C3 (centres undefined)
